Experimental findings from ChEMBL document CHEMBL4699492, “Discovery of Novel Pyrazolo[3,4-b] Pyridine Derivatives with Dual Activities of Vascular Remodeling Inhibition and Vasodilation for the Treatment of Pulmonary Arterial Hypertension” (J Med Chem, 2020) are described below.

Data set [1] is described as follows: Antiproliferative activity against HLF1 cells measured after 48 hrs under hypoxic condition by CCK8 assay. In kind it is functional, cell-based. The note with it: Homo sapiens, HLF1, 48 h. An outline of the steps: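 HPASMCs were grown in high-glucose D-MEM with 20% FBS, and HLF1 in D-MEM/F-12 (1:1) with 10% FBS. Cells were seeded for exponential growth, then exposed to a range of compound concentrations for 48 h at 37 °C under hypoxia (1% O2, 5% CO2, 94% N2). CCK-8 was added for 4 h and absorbance read at 490 nm. IC50 came from dose-response curves averaged over three independent experiments.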
For orientation: Formazan colour is commonly taken as a measure of viable cells.

The test system of data set [2] is Aorta. Description: Vasodilating activity in Sprague-Dawley rat aortic rings assessed as reduction in phenylephrine-induced contractions at 1 uM relative to control. Format: functional. An outline of the steps: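 Thoracic aorta from male SD rats (250-280 g) anesthetized with chloral hydrate, cut into 4 mm rings. Rings held in Krebs-Henseleit at 37 °C gassed with 95% O2/5% CO2, under 2 g resting tension, equilibrated 60 min, and precontracted with 10^-7 M phenylephrine. Cumulative concentrations of 3×10^-9 to 10^-6 M (final) applied. Percent relaxation of the initial contraction taken at 1 µM, and EC50 derived.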

Data set [3] deals with Pulmonary Artery Smooth Muscle Cells. In words: Stimulation of sGC in HPASMC assessed as increase in intracellular cGMP level measured after 1 hr in absence of PDE5 inhibitor IBMX and presence of sGC inhibitor ODQ by cGMP-d2/europium cryptate reagent based HTRF assay. Format: tissue-based. The note with it: Homo sapiens, filed as activator. An outline of the steps: (§1)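 HPASMCs were suspended at 100,000 cells/mL in PBS with 0.2% BSA, with or without 10 µM ODQ. Compounds were added as a 6-point, 10-fold dilution series; the top 2× stock was 200 µM. Incubation was 1 h at room temperature, in triplicate. cGMP-d2 in lysis buffer and europium cryptate were then added for 1 h before HTRF reading. Three independent experiments.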
In general terms: TR-FRET usually uses a lanthanide donor and a delayed reading to cut background.

Data set [4] deals with T1, AMP-activated protein kinase, AMPK (Homo sapiens) (UniProt P54646+O43741+P54619+Q9UGJ0+Q9Y478+Q13131+Q9UGI9). Description: Inhibition of AMPK in TGFbeta-induced HPASMC assessed as reduction in cell migration measured after 24 hrs by wound healing assay. In kind it is tissue-based. The note with it: Pulmonary Artery Smooth Muscle Cells, dose microM 5-10, time 24.0 hrs. An outline of the steps:
(§2)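 Wound-healing assay. 5 × 10^4 cells were seeded per well and grown 24 h to near confluence. The monolayer was scratched with a pipette tip and washed with PBS. Cells were then kept in 1% FBS medium with TGF-β (10 ng/mL) or under hypoxia (1% O2, 5% CO2, 94% N2), alone or with compound. Migration ran 24 h at 37 °C, imaged at 0 and 24 h. Mean ± SD from three independent experiments.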

For data set [5], the system named is Pulmonary Artery Smooth Muscle Cells. In words: Stimulation of sGC in HPASMC assessed as increase in intracellular cGMP level at 100 uM measured after 1 hr in absence of PDE5 inhibitor IBMX by cGMP-d2/europium cryptate reagent based HTRF assay relative to control. Format: tissue-based. The note with it: Homo sapiens. An outline of the steps: as §1
The test system is the same in data set [6]. In words: Stimulation of sGC in HPASMC assessed as increase in intracellular cGMP level measured after 1 hr in presence of […] IBMX by cGMP-d2/europium cryptate reagent based HTRF assay. In kind it is tissue-based. Conditions: Homo sapiens, filed as activator. Summed up:
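HPASMCs at 100 000 cells/mL in PBS with 1 mM IBMX and 0.2% BSA, with or without 10 µM ODQ. Exposed to a 6-point, 10-fold dilution series (top 200 µM, 2× stock) in triplicate for 1 h at room temperature. cGMP-d2 in lysis buffer and europium cryptate added, then 1 h at room temperature before HTRF reading. Three independent experiments averaged.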

In data set [7] the test system is Rattus norvegicus. In words: In vivo stimulation of sGC in Sprague-Dawley rat model of hypoxia-induced pulmonary artery hypertension assessed as increase in phosphorylation levels of VASP in lungs at 10 mg/kg, po administered daily for 2 weeks by Western blot analysis. Format: functional, organism-based. On the technique in general: In western blotting, separated proteins are transferred to a membrane and probed.

The nature of data set [8]: Half life in human liver microsomes at 1.5 uM preincubated for 5 mins followed by NADPH addition and measured up to 45 mins by LC-MS/MS analysis. Format: ADME, Microsome. Conditions: time <=50 min. An outline of the steps: (§3)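 Liver microsomes (0.75 mg/mL), human or SD rat, in 0.1 M potassium phosphate pH 7.4 with 3.0 mM MgCl2 and 1.5 µM compound, run in duplicate. After 5 min preincubation at 37 °C, reaction started with 3 mM NADPH. Quenched at 0, 5, 15, 30 and 45 min with ice-cold acetonitrile containing internal standard. Ketanserin served as positive control and a no-NADPH buffer incubation as negative control. LC-MS/MS read-out.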

Data set [9] addresses T1, AMP-activated protein kinase, AMPK (Homo sapiens). In words: Inhibition of AMPK in hypoxia-induced HPASMC assessed as reduction in cell migration measured after 24 hrs by wound healing assay. Format: tissue-based. The note with it: Pulmonary Artery Smooth Muscle Cells, dose microM 5-10, time 24.0 hrs. An outline of the steps: as §2
Data set [10] is described as follows: Protein binding in rat plasma. In kind it is ADME, cell-free. The note with it: read-out: PPB (converted).
In data set [11] the target is T1, AMP-activated protein kinase, AMPK (Homo sapiens). In words: Inhibition of AMPK in TGFbeta-induced HLF1 cells assessed as reduction in cell migration measured after 24 hrs by wound healing assay. Format: cell-based. The note with it: dose microM 5-10, time 24.0 hrs. An outline of the steps:
as §2

Data set [12] deals with Rattus norvegicus. Description: Inhibition of vascular remodeling activity in Sprague-Dawley rat model of hypoxia-induced pulmonary artery hypertension assessed as weight ratio of right ventricle/left ventricle plus septum at 10 mg/kg, po administered daily for 2 weeks (reference value: 0.63). Format: functional.
Data set [13] can be described thus: Half life in Sprague-Dawley rat liver microsomes at 1.5 uM preincubated for 5 mins followed by NADPH addition and measured up to 45 mins by LC-MS/MS analysis. Format: ADME, Microsome. Conditions: time <=50 min. Summed up: as §3
The subject of data set [14] is Pulmonary Artery Smooth Muscle Cells. Description: Stimulation of sGC in HPASMC assessed as increase in intracellular cGMP level measured after 1 hr in absence of PDE5 inhibitor IBMX and sGC inhibitor ODQ by cGMP-d2/europium cryptate reagent based HTRF assay. In kind it is tissue-based. Conditions: Homo sapiens, filed as activator. Summed up: as §1
Data set [15] has the same test system. Description: Stimulation of sGC in HPASMC assessed as increase in intracellular cGMP level at 100 uM measured after 1 hr in presence of PDE5 inhibitor IBMX by cGMP-d2/europium cryptate reagent based HTRF assay relative to control. The note with it: Homo sapiens, filed as activator. Format: tissue-based. An outline of the steps:
as §1

The test system of data set [16] is Rattus norvegicus. In words: Inhibition of vascular remodeling activity in Sprague-Dawley rat model of hypoxia-induced pulmonary artery hypertension assessed as reduction in pulmonary artery medial thickness at 10 mg/kg, po administered daily for 2 weeks by H and E staining based digital microscopic analysis. In kind it is functional, organism-based. Summed up:
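Hypoxia model in male SD rats (10% O2, 4 weeks) with oral dosing at 10 mg/kg daily for 14 days in 0.5% CMC-Na. Paraffin-embedded lung tissue was cut into 5 µm sections and stained with H&E. Pulmonary artery medial thickness was quantified, n = 5/group.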

The subject of data set [17] is Rattus norvegicus. Description: Inhibition of vascular remodeling activity in Sprague-Dawley rat model of hypoxia-induced pulmonary artery hypertension assessed as reduction in alpha-SMA expression in lungs at 10 mg/kg, po administered daily for 2 weeks by Western blot analysis. In kind it is functional, organism-based. An outline of the steps:
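Lungs came from hypoxic SD rats (10% O2, 4 weeks) dosed orally at 10 mg/kg daily for 14 days. Tissue was homogenised in RIPA buffer with protease and phosphatase inhibitors. 30 µg of protein was run on 10% SDS-PAGE and transferred to PVDF. Blots were probed overnight at 4 °C with anti-α-SMA (1:1000) and anti-β-actin (1:2000) and detected by fluorescence.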

The source made the active and inactive calls. No cut-off for these calls is given here.

On to `Cc1ccccc1COc1nc2c(cc1-c1nc(N)cc(N)n1)c(C)nn2-c1ccccc1`, for which the IC50 – broadly, the concentration that inhibits the measured activity by half – in data set [1] was 34.9 µM. In addition, the Emax (commonly the greatest response seen or fitted, relative to the assay's reference) at 1 µM in data set [2] came out at 63.2%. For the same compound, the result in data set [3], in data set [7] and in [14] was Active. The inhibition result in data set [4], in data set [9] and in data set [11] was “Dose-dependent effect” each time. Besides, the Activity was 5% in data set [5], “Dose-dependent effect” in data set [6] and 40% in [15]. Besides, the values for the half-life at 1.5 µM in data set [8] and in data set [13] were 2.08 h and 0.167 h, respectively. Moreover, the fraction unbound in [10] is 0.007. The Ratio in [12] is reported as 0.38. Moreover, the inhibition entry in [16] and in [17] was “Active” in each case.
